Experimental data reported in paper PMC4402254 (ACS chemical biology, 2015).

Legend:
[1] = biological target: 53BP1 tandem tudor domain (Homo sapiens, UniProt Q12888); experiment: Isothermal titration calorimetry; format: binding; conditions: ITC
Caco-2 cell = experiment: Bi-directional Caco-2 cell permeability assay; format: in vitro ADME
[2] = biological target: GFP fusion protein containing the 53BP1 tudor domains (Homo sapiens, UniProt Q12888); experiment: Fluorescence recovery after photobleaching; format: cell-based; conditions: FRAP before or after ionizing radiation (10 Gy)
Naive IgM+ B cells = experiment: Class switch recombination; format: cell-based, mouse; conditions: 300 µM
53BP1 D1521A mutant = 53BP1 D1521A mutant (Homo sapiens, UniProt Q12888, D1521A); experiment: ITC with active site mutant; format: binding; conditions: Kme pocket mutant, listed as UNC2170
endogenous 53BP1 = endogenous 53BP1 (Homo sapiens, UniProt Q12888); experiment: Chromatin release assay in HEK293 cell lysates; format: biochemical; conditions: 2 hours at room temperature
Procedure, shortened: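 HEK293 cells were lysed in EBC-1 (Tris pH 7.5, 100 mM NaCl, 0.5% NP-40, 1 mM EDTA). Washed nuclei were held 30 min in EBC-2 (Tris pH 7.5, 300 mM NaCl, 5 mM CaCl2), and the insoluble chromatin was pelleted and resuspended in EBC-2. Chromatin was exposed to test compound 2 h at RT. The supernatant (soluble) and the sonicated pellet (chromatin-bound) were western blotted for 53BP1, with histone H3 as loading control.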

[3] = CellTiter-Glo luminescent cell-viability assay; format: cell-based
U2OS cells = experiment: 53BP1 and γH2AX foci formation after ionizing radiation; format: cell-based
tudor domain of 53BP1 = tudor domain of 53BP1 (Homo sapiens, UniProt Q12888); experiment: 1H-15N HSQC NMR of 53BP1 tudor domain; format: binding; conditions: 10-fold molar excess of ligand
53BP1 = 53BP1 (Homo sapiens, UniProt Q12888); experiment: AlphaScreen Kme reader panel: 53BP1; format: binding
Procedure, shortened: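 Compound serially diluted 3-fold over 10 points in DMSO, top final 100 µM, and preincubated 30 min at RT with His-tagged reader protein–peptide mix in 20 mM Tris pH 8.0, 25 mM NaCl, 2 mM DTT, 0.05% Tween-20. Streptavidin donor/nickel-chelate acceptor bead mix (45 µg/mL) then added for 30 min, dark, RT, and AlphaScreen signal read. The same format was used across the Kme reader panel. IC50 is the mean of ≥3 values ± SD.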

Chain of 53BP1 (Q12888 1484-1603 limits assumed): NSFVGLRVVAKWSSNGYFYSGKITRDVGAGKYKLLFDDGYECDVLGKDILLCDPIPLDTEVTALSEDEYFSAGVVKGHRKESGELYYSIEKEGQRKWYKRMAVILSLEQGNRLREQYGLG
Chain of tudor domain of 53BP1 (Q12888 1484-1603 limits assumed): as above
Chain of 53BP1 tandem tudor domain (Q12888 1484-1603 limits assumed): as above
Chain of GFP fusion protein containing the 53BP1 tudor domains (Q12888 1484-1603 limits assumed): as above
Chain of 53BP1 D1521A mutant (Q12888 1484-1603 D1521A limits assumed): as the sequence (Q12888 1484-1603 limits assumed) above, with D38A counted along it
Chain of endogenous 53BP1 (Q12888 whole entry): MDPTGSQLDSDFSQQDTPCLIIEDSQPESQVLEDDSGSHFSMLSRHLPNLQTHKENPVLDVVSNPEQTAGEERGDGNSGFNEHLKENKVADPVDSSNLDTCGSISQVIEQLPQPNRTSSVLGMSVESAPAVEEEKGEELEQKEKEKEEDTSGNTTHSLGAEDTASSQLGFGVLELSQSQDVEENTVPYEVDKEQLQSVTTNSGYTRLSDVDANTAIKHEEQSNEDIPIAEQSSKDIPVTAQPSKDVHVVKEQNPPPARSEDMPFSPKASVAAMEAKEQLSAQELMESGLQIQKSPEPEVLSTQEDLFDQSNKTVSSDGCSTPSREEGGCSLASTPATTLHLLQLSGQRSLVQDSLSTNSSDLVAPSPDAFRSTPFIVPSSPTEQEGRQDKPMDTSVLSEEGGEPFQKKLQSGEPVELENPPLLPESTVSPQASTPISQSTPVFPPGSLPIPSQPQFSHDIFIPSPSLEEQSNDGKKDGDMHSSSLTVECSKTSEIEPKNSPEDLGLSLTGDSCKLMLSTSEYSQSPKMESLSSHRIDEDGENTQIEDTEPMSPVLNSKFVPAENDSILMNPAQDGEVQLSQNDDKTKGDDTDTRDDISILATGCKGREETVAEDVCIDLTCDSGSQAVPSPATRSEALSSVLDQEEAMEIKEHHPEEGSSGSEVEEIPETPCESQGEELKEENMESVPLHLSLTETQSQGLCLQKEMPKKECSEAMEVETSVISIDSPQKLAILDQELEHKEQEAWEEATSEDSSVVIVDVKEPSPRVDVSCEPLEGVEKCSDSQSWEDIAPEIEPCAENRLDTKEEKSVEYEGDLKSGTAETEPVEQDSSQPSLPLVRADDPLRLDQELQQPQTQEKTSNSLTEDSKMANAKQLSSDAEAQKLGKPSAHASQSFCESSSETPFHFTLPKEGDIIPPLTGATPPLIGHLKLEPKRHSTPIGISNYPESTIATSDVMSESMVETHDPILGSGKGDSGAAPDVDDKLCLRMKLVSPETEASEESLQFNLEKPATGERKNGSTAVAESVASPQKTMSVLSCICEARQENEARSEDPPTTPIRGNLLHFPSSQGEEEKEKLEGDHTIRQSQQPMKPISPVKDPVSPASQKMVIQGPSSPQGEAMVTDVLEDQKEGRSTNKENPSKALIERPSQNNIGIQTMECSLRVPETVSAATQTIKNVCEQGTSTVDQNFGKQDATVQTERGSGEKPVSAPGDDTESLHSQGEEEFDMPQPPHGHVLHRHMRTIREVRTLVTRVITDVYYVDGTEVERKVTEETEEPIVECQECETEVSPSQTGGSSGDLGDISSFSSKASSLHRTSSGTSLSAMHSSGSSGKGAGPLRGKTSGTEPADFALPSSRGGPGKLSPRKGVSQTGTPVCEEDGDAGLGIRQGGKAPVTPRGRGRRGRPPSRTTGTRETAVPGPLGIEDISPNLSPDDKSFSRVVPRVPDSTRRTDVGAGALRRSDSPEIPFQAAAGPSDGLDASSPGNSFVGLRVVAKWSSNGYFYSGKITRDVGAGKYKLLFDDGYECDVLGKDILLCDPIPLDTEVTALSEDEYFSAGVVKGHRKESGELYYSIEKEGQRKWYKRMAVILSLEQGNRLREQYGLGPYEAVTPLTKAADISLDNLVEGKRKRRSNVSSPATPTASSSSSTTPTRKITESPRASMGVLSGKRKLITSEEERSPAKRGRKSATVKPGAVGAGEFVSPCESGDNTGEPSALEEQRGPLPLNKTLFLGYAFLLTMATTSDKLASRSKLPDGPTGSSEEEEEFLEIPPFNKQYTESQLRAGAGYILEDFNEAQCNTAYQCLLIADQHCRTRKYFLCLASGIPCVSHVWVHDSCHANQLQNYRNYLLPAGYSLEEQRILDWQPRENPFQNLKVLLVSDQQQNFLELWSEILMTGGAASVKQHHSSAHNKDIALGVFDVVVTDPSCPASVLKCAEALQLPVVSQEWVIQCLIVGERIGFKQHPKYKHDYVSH

Row | SMILES | Kd against the 53BP1 tandem tudor domain [1] | cell permeability (Caco-2 cell) | apparent residence time of GFP-53BP1 tudor fusion protein [2] | cell viability of B cells undergoing CSR (Naive IgM+ B cells) | binding to 53BP1 D1521A mutant (53BP1 D1521A mutant) | lowest concentration at which partial release of 53BP1 was detected (endogenous 53BP1) [µM] | concentration at which cell toxicity begins to take effect [3] [µM] | γH2AX foci (U2OS cells; after compound treatment) | extent of endogenous 53BP1 foci formed following irradiation (U2OS cells; pretreatment 1 hour, 100 – 300 µM, 5 Gy) | changes in chemical shifts of 53BP1 tudor domain (tudor domain of 53BP1) | ligand efficiency (53BP1) | lipophilic ligand efficiency (53BP1) | selectivity for 53BP1 as compared to other Kme binding proteins tested (53BP1; versus nine other Kme reader proteins, AlphaScreen)
1 | CN(CCCNC(=O)c1cccc(Br)c1)C(C)(C)C [Compound 4] | no measurable affinity | – | – | – | – | – | – | – | – | – | – | – | –
2 | CC(C)(C)NCCCNC(=O)c1cccc(Br)c1 [Compound 1] | – | highly cell permeant | did not affect | reduction in cell viability | abrogated | 10 | > 10000 | no changes were observed | did not significantly decrease | Extensive changes in chemical shifts were observed | 0.35 | 1.5 | at least 17 fold
